Values after ≈ are worked out from the molar mass of the structure shown.
Assays:
[1] = system: Plasmodium falciparum; assay: In vitro antimalarial activity against Plasmodium falciparum Indochina W2; type: functional, organism-based
Summary of the method: (§1)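 Compound dissolved in DMSO and 70% ethanol, then diluted in RPMI 1640 with 10% human plasma and tested over (1.56-100) × 10^-9 M. Parasites at 0.5% parasitemia, 1% hematocrit, incubated 24 h with compound before [3H]hypoxanthine was added, then a further 18 h. Read-out is [3H]hypoxanthine uptake. IC50 obtained by nonlinear regression of concentration-response data.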

[2] = system: Plasmodium falciparum; assay: In vitro antimalarial activity against Plasmodium falciparum D6 Sierra Leone; type: functional, organism-based; summary of the method: as §1
[3] = system: Plasmodium berghei; assay: Antimalarial activity for Plasmodium berghei infected mice (Mus musculus) (n=5) at 320 mg/kg/day; type: functional
[4] = system: Plasmodium berghei; assay: Antimalarial activity for Plasmodium berghei infected mice (Mus musculus) (n=5) at 80 mg/kg/day; type: functional
[5] = system: Plasmodium berghei; assay: Antimalarial activity for Plasmodium berghei infected mice (Mus musculus) (n=5) at 20 mg/kg/day; type: functional

`C[C@H]1[C@@H](O[C@@H]2O[C@H](CO)[C@@H](O[C@@H]3O[C@H](CO)[C@@H](O)[C@H](O)[C@H]3O)[C@H](O)[C@H]2O)O[C@@H]2O[C@@]3(C)CC[C@H]4[C@H](C)CC[C@@H]1[C@@]24OO3` gave an IC50 [1] of 0.171 µg/mL (≈ 0.281 µM) and an IC50 [2] of 0.71 µg/mL (≈ 1.17 µM).

`C[C@H]1[C@@H](O[C@@H]2O[C@H](CO)[C@@H](O)[C@H](O)[C@H]2O)O[C@@H]2O[C@@]3(C)CC[C@H]4[C@H](C)CC[C@@H]1[C@@]24OO3` gave an IC50 [1] of 0.0341 µg/mL (≈ 0.0763 µM) and an IC50 [2] of 0.121 µg/mL (≈ 0.272 µM).

In the case of `C[C@H]1[C@@H](O[C@@H]2O[C@H](CO)[C@H](O)[C@H](O)[C@H]2O)O[C@@H]2O[C@@]3(C)CC[C@H]4[C@H](C)CC[C@@H]1[C@@]24OO3`, the IC50 [1] is reported as 0.0356 µg/mL (≈ 0.0797 µM) and the IC50 [2] is reported as 0.0131 µg/mL (≈ 0.0294 µM).

`CC(=O)O[C@@H]1[C@@H](OC(C)=O)[C@@H](C)O[C@H](COC(=O)CO[C@H]2O[C@@H]3O[C@@]4(C)CC[C@H]5[C@H](C)CC[C@@H]([C@H]2C)[C@@]35OO4)[C@H]1OC(C)=O` was tested, and the “No. of mice cured” value [3] was 5, the IC50 [1] was 0.00019 µg/mL (≈ 0.000302 µM) and the “No. of mice cured” value [4] was 0. The IC50 [2] was 0.00248 µg/mL (≈ 0.00394 µM) and the “No. of mice cured” value [5] was 0.

`C[C@H]1[C@@H](O[Si](C)(C)C)O[C@@H]2O[C@@]3(C)CC[C@H]4[C@H](C)CC[C@@H]1[C@@]24OO3` was tested, and the “No. of mice cured” value [3] was 4, the IC50 [1] was 0.00042 µg/mL (≈ 0.00118 µM) and the “No. of mice cured” value [4] was 5. The IC50 [2] was 0.00111 µg/mL (≈ 0.00311 µM) and the “No. of mice cured” value [5] was 1.

With `C[C@@H]1CC[C@H]2[C@@H](C)C(=O)O[C@@H]3O[C@@]4(C)CC[C@@H]1[C@]32OO4` [ARTEMISININ] the IC50 [1] was 0.00068 µg/mL (≈ 0.00241 µM).

Reference: ChEMBL document CHEMBL1125460, “Antimalarial activity of new dihydroartemisinin derivatives. 5. Sugar analogues” (J Med Chem, 1992)
